The term CC50 denotes the concentration at which the toxic effect on the cells reaches its halfway point. The EC50 is the concentration giving half of the maximal effect.

SMILES strings stand for the structures. Converted amounts (≈) assume the structure as drawn. A value given as a limit tells only on which side of the number the result lay.

The values below come from ChEMBL document CHEMBL1155465, “"Viologen" dendrimers as antiviral agents: the effect of charge number and distance” (J Med Chem, 2010).

Series [1] is described as follows: Cytotoxicity against human MT4 cells after 5 days by MTT assay. It is filed as cell-based. The procedure, abridged:
(§1)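 MT-4 cells in RPMI 1640 with 10% heat-inactivated FCS, 2 mM L-glutamine, 0.1% bicarbonate and gentamicin, seeded at 6 × 10⁵ cells/mL final with virus or mock infection. Viability read by MTT after 5 days at 540 and 690 nm, using the median OD of three wells. CC50 is 50% loss of mock-infected OD540. EC50 is 50% inhibition of virus-induced CPE. SI = CC50/EC50. Mean ± SD of ≥2 experiments.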

The nature of series [2]: Selectivity index, ratio of CC50 for human MT4 cells to EC50 for HIV1 3B. It is filed as toxicity, cell-based. The following applies: read-out: Ratio CC50/EC50. The gist of the method: as §1
Series [3] has as its system Human immunodeficiency virus 1. The experiment in a line: Antiviral activity against HIV1 3B infected in human MT4 cells after 5 days by MTT assay. The series is classed as functional, organism-based. The following applies: Human immunodeficiency virus 1, 3B, MT4, 120 h. The procedure, abridged:
as §1
On the technique in general: Tetrazolium assays rely on reduction of a dye to a coloured formazan, in cell work by metabolically active cells.

In series [4] the test system is Human immunodeficiency virus 2. Nature of the series: Antiviral activity against HIV2 ROD infected in human MT4 cells after 5 days by MTT assay. It is filed as functional, organism-based. The note with it: Human immunodeficiency virus 2, ISOLATE ROD, MT4, 120 h. The gist of the method:
as §1

The test system of series [5] is Simian immunodeficiency virus. The experiment in a line: Antiviral activity against SIV MAC251 infected in human MT4 cells after 5 days by MTT assay. It is filed as functional, organism-based. The following applies: MAC251, MT4, 120 h. The procedure, abridged:
as §1

The test system of series [6] is Human immunodeficiency virus. The experiment in a line: Antiviral activity against HIV SO6141 infected in human MT4 cells after 5 days by MTT assay. The series is classed as functional, organism-based. The note with it: Human immunodeficiency virus 1, SO6141, MT4, 120 h. The procedure, abridged:
as §1

Series [7] in a line: Cytotoxicity against african green monkey Vero cells by MTT assay. The series is classed as cell-based. The following applies: chlorocebus sabaeus.
A short description of series [8]: Cytotoxicity against human HeLa cells by MTT assay. It is filed as cell-based.
The subject of series [9] is Vesicular stomatitis virus. The experiment in a line: Antiviral activity against VSV infected in human HeLa cell assessed as inhibition of virus-induced cytopathicity. It is filed as functional, organism-based. A general note: Cytopathic effects are the visible damage that an infection or toxin causes in cultured cells.
Series [10] deals with Human alphaherpesvirus 1. The experiment in a line: Antiviral activity against TK-deficient acyclovir-resistant HSV1 KOS infected in human E6SM cell assessed as inhibition of virus-induced cytopathicity. The series is classed as functional, organism-based. The following applies: Human alphaherpesvirus 1, KOS.
Another series deals with Punta Toro virus. The experiment in a line: Antiviral activity against Punta Toro virus infected in african green monkey Vero cells assessed as inhibition of virus-induced cytopathicity. It is filed as functional, organism-based.
In the next series the test system is Reovirus sp. Nature of the series: Antiviral activity against Reovirus infected in african green monkey Vero cells assessed as inhibition of virus-induced cytopathicity. The series is classed as functional, organism-based.
Another series concerns Human respirovirus 3. Nature of the series: Antiviral activity against Parainfluenza virus 3 infected in african green monkey Vero cells assessed as inhibition of virus-induced cytopathicity. It is filed as functional, organism-based. The following applies: Human respirovirus 3, Vero.
The next series deals with Human alphaherpesvirus 2. The experiment in a line: Antiviral activity against HSV2 G infected in human E6SM cell assessed as inhibition of virus-induced cytopathicity. The note with it: Human alphaherpesvirus 2, strain G. The series is classed as functional, organism-based.
A short description of series [11]: Cytotoxicity against human E6SM cells by MTT assay. It is filed as cell-based.
A further series concerns Sindbis virus. Nature of the series: Antiviral activity against Sindbis virus infected in african green monkey Vero cells assessed as inhibition of virus-induced cytopathicity. The series is classed as functional, organism-based.
The test system of series [12] is Human alphaherpesvirus 1. The experiment in a line: Antiviral activity against HSV1 KOS infected in human E6SM cell assessed as inhibition of virus-induced cytopathicity. It is filed as functional, organism-based. The note with it: Human alphaherpesvirus 1, KOS.
For series [13], the system named is Respiratory syncytial virus. The experiment in a line: Antiviral activity against RSV infected in human HeLa cell assessed as inhibition of virus-induced cytopathicity. The series is classed as functional, organism-based.
For a further series, the system named is Vaccinia virus. Nature of the series: Antiviral activity against Vaccina virus infected in human E6SM cell assessed as inhibition of virus-induced cytopathicity. The series is classed as functional, organism-based. The following applies: Orthopoxvirus vaccinia.
Series [14] has as its system Vesicular stomatitis virus. Nature of the series: Antiviral activity against VSV infected in human E6SM cell assessed as inhibition of virus-induced cytopathicity. It is filed as functional, organism-based.

Turning to `C=C[n+]1ccc(-c2cc[n+](Cc3cc(C[n+]4ccc(-c5cc[n+](C=C)cc5)cc4)cc(C[n+]4ccc(-c5cc[n+](C=C)cc5)cc4)c3)cc2)cc1`, half-maximal cytotoxicity in series [1] (CC50 at 120 h) was put at 33.4 µM. Further, the selectivity ratio in series [2] was less than 1. The EC50 in series [3] and in [4] was more than 33.4 µM throughout.
Consider `C[n+]1ccc(-c2cc[n+](CBr)cc2)cc1`, for which the midpoint of cytotoxicity in [1], the CC50 at 120 h, lay at 5.1 µM. Moreover, the selectivity ratio in series [2] is less than 1. Besides, the EC50 in [3] and in series [4] was more than 5.1 µM in each case.
On to `NCCC[n+]1ccc(-c2cc[n+](Cc3ccccc3)cc2)cc1`, for which the CC50 at 120 h in series [1] was determined as 0.9 µM. In series [2], the selectivity ratio was less than 1. Moreover, the EC50 in series [3] and in series [4] was more than 0.9 µM each time.
Regarding `BrCC[n+]1ccc(-c2cc[n+](CCBr)cc2)cc1`, the half-maximal effective concentration (EC50) is more than 20.6 µM in series [5], 5.88 µM in series [3] and more than 20.6 µM in series [4]. In series [1], this compound yielded a CC50 at 120 h of 20.6 µM. Moreover, the selectivity ratio in series [2] worked out at 3.5.
Turning to `BrCc1cc(CBr)cc(-[n+]2ccc(-c3cc[n+](-c4cc(CBr)cc(CBr)c4)cc3)cc2)c1`, the CC50 at 120 h in [1] is more than 148 µM. Further, the selectivity ratio in series [2] is less than 1. In addition, the concentration for a half-maximal effect (EC50) in series [3] and in series [4] was more than 148 µM in each case.
`CC[n+]1ccc(-c2cc[n+](Cc3ccc(CBr)cc3)cc2)cc1` came in with a CC50 at 120 h in series [1] of 0.9 µM. Also, in series [2], the selectivity ratio was less than 1. Further, the EC50 in series [3] and in series [4] was more than 0.9 µM in each case.
Regarding `OCC[n+]1ccc(-c2cc[n+](Cc3cc(C[n+]4ccc(-c5cc[n+](CCO)cc5)cc4)cc(C[n+]4ccc(-c5cc[n+](CCO)cc5)cc4)c3)cc2)cc1`, the EC50 was 37.7 µM in series [5], 33.3 µM in series [3], more than 104 µM in series [6] and more than 104 µM in series [4]. In addition, in series [1], the CC50 at 120 h is more than 104 µM. Moreover, in series [2], the selectivity ratio came out at 3.11.
In series [1], `CC[n+]1ccc(-c2cc[n+](Cc3cc(CO)cc(C[n+]4ccc(-c5cc[n+](CC)cc5)cc4)c3)cc2)cc1` registered a CC50 at 120 h of 10.6 µM. Moreover, the selectivity ratio in series [2] was less than 1. Besides, the EC50 in [3] and in series [4] was more than 10.6 µM in each case.
Consider `CC[n+]1ccc(-c2ccncc2)cc1`, for which the midpoint of cytotoxicity in series [1], the CC50 at 120 h, lay at 281 µM. For the same compound, the selectivity ratio in [2] is less than 1. In addition, the EC50 in [3] and in [4] was more than 282 µM throughout.
In [1], `CC[n+]1ccc(-c2cc[n+](Cc3cc(C[n+]4ccc(-c5cc[n+](CC)cc5)cc4)cc(C[n+]4ccc(-c5cc[n+](CC)cc5)cc4)c3)cc2)cc1` displayed a CC50 at 120 h of more than 81.1 µM. For the same compound, in [2], the selectivity ratio is less than 1. Further, the EC50 in series [3] and in series [4] was more than 81.1 µM each time.
Consider `C=C[n+]1ccc(-c2cc[n+](Cc3ccccc3)cc2)cc1`, for which, in series [1], half-maximal cytotoxicity (CC50 at 120 h) was put at 2.7 µM. Further, in [2], the selectivity ratio was less than 1. In addition, the EC50 in [3] and in series [4] was more than 2.7 µM each time.
Compound `OCc1cc(CO)cc(-[n+]2ccc(-c3cc[n+](-c4cc(CO)cc(CO)c4)cc3)cc2)c1` yielded a CC50 at 120 h in series [1] of 2.7 µM. The selectivity ratio in series [2] is less than 1. Also, the EC50 in series [3] and in [4] was more than 2.7 µM in each case.
`BrCC[n+]1ccc(-c2ccncc2)cc1` displayed a CC50 at 120 h in series [1] of 79.2 µM. Moreover, the selectivity ratio in series [2] was less than 1. The EC50 in series [3] and in [4] was more than 79.2 µM each time.
As to `O=c1[nH]c(=O)n([C@H]2C[C@H](O)[C@@H](CO)O2)cc1/C=C/Br` [BRIVUDINE], the MCC in series [7], in series [8] and in [11] was more than 400 µg/mL throughout. The EC50 in [9] is more than 400 µg/mL; in the series on Human alphaherpesvirus 1 [10] it was more than 400 µg/mL; in the series on Punta Toro virus, more than 400 µg/mL; with Reovirus sp., more than 400 µg/mL; in the series with Human respirovirus 3, more than 400 µg/mL; in the series with Human alphaherpesvirus 2, 80 µg/mL (≈ 240 µM). For the same compound, the EC50 in the series with Sindbis virus was more than 400 µg/mL; in the series on Human alphaherpesvirus 1 [12], 0.384 µg/mL (≈ 1.15 µM); in [13], more than 400 µg/mL; with Vaccinia virus it was 9.6 µg/mL (≈ 28.8 µM); in [14], more than 400 µg/mL.
Take `C=C[n+]1ccc(-c2ccncc2)cc1`: in series [1], the CC50 at 120 h came out at 15.9 µM. In addition, the selectivity ratio in series [2] is less than 1. Besides, the EC50 in [3] and in series [4] was more than 15.9 µM each time.
In series [1], `C[n+]1ccc(-c2cc[n+](C)cc2)cc1` displayed a CC50 at 120 h of 25.2 µM. Moreover, the selectivity ratio in [2] is less than 1. For the same compound, the EC50 in series [3] and in [4] was more than 25.2 µM in each case.
Take `NC(=O)c1ncn([C@@H]2O[C@H](CO)[C@@H](O)[C@H]2O)n1` [RIBAVIRIN]: the MCC in series [7], in [8] and in series [11] was more than 400 µg/mL each time. The 50% effective concentration (EC50) is 48 µg/mL (≈ 197 µM) in [9]; more than 400 µg/mL with Human alphaherpesvirus 1 [10]; 80 µg/mL (≈ 328 µM) in the series with Reovirus sp.; more than 400 µg/mL in the series with Human alphaherpesvirus 2; more than 400 µg/mL in the series with Sindbis virus; more than 400 µg/mL in the series with Human alphaherpesvirus 1 [12]. Further, the EC50 is 48 µg/mL (≈ 197 µM) with Vaccinia virus and more than 400 µg/mL in [14].
`CCC[n+]1ccc(-c2ccncc2)cc1` returned a CC50 at 120 h in [1] of more than 363 µM. In addition, the selectivity ratio in series [2] was less than 1. The EC50 in series [3] and in series [4] was more than 363 µM in each case.
`C=C[n+]1ccc(-c2cc[n+](C)cc2)cc1` gave a CC50 at 120 h in [1] of 26.1 µM. The selectivity ratio in series [2] is less than 1. The EC50 in [3] and in series [4] was more than 26.1 µM throughout.
The compound `NCCC[n+]1ccc(-c2cc[n+](CCCN)cc2)cc1` registered a CC50 at 120 h in series [1] of 3.3 µM. For the same compound, the selectivity ratio in [2] is less than 1. Besides, the EC50 in [3] and in series [4] was more than 3.3 µM in each case.
In turn, `C=C[n+]1ccc(-c2cc[n+](CCc3ccc([N+](=O)[O-])cc3)cc2)cc1` returned a CC50 at 120 h in series [1] of 0.4 µM. In [2], the selectivity ratio is less than 1. Moreover, the EC50 in [3] and in series [4] was more than 0.4 µM throughout.
With `NCCC[n+]1ccc(-c2ccncc2)cc1`, in series [1], the CC50 at 120 h was more than 346 µM. Moreover, the selectivity ratio in series [2] was less than 1. For the same compound, the concentration giving a half-maximal response (EC50) in [3] and in series [4] was more than 346 µM in each case.
